Test results published in ChEMBL document CHEMBL1154831, “Synthesis, characterization and biological activity of some new 1,3,4-oxadiazole bearing 2-flouro-4-methoxy phenyl moiety” (2010).
≈ marks a conversion by molar mass, not a printed value.

Experiments:
Type in all cases: functional
Candida albicans = assay: Antimicrobial activity against Candida albicans after 16 to 18 hrs by serial dilution method
Summary of the method: (§1)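 Serial dilutions of each compound, each inoculated with one standard drop of the prepared test culture. Incubation was 16–18 h at 37 °C. MIC was read as the highest dilution giving clear fluid with no turbidity.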

Escherichia coli = assay: Antimicrobial activity against Escherichia coli after 16 to 18 hrs by serial dilution method; summary of the method: as §1
Pseudomonas aeruginosa = assay: Antimicrobial activity against Pseudomonas aeruginosa after 16 to 18 hrs by serial dilution method; summary of the method: as §1
Staphylococcus aureus = assay: Antimicrobial activity against Staphylococcus aureus after 16 to 18 hrs by serial dilution method; summary of the method: as §1
Bacillus subtilis = assay: Antimicrobial activity against Bacillus subtilis after 16 to 18 hrs by serial dilution method; summary of the method: as §1

Compound	MIC (Candida albicans)	MIC (Escherichia coli)	MIC (Pseudomonas aeruginosa)	MIC (Staphylococcus aureus)	MIC (Bacillus subtilis)
COc1ccc(-c2nnc(-c3ccc([N+](=O)[O-])c(F)c3)o2)c(F)c1	6 µg/mL (≈ 18 µM)	6 µg/mL (≈ 18 µM)	6 µg/mL (≈ 18 µM)	6 µg/mL (≈ 18 µM)	6 µg/mL (≈ 18 µM)
COc1ccc(-c2nnc(-c3cccc(Br)c3C)o2)c(F)c1	6 µg/mL (≈ 16.5 µM)	3 µg/mL (≈ 8.26 µM)	3 µg/mL (≈ 8.26 µM)	6 µg/mL (≈ 16.5 µM)	6 µg/mL (≈ 16.5 µM)
COc1ccc(-c2nnc(-c3cccc(C)c3C)o2)c(F)c1	6 µg/mL (≈ 20.1 µM)	6 µg/mL (≈ 20.1 µM)	12.5 µg/mL (≈ 41.9 µM)	6 µg/mL (≈ 20.1 µM)	6 µg/mL (≈ 20.1 µM)
NC(=O)N/N=C/c1ccc([N+](=O)[O-])o1 [NITROFURAZONE]	–	6 µg/mL (≈ 30.3 µM)	12.5 µg/mL (≈ 63.1 µM)	12.5 µg/mL (≈ 63.1 µM)	12.5 µg/mL (≈ 63.1 µM)
COc1ccc(-c2nnc(-c3cc(Cl)ccc3Br)o2)c(F)c1	3 µg/mL (≈ 7.82 µM)	6 µg/mL (≈ 15.6 µM)	6 µg/mL (≈ 15.6 µM)	6 µg/mL (≈ 15.6 µM)	6 µg/mL (≈ 15.6 µM)
COc1ccc(-c2nnc(-c3c([N+](=O)[O-])ccc(F)c3F)o2)c(F)c1	6 µg/mL (≈ 17.1 µM)	12.5 µg/mL (≈ 35.6 µM)	6 µg/mL (≈ 17.1 µM)	6 µg/mL (≈ 17.1 µM)	6 µg/mL (≈ 17.1 µM)
COc1ccc(-c2nnc(-c3ccc(F)cc3)o2)c(F)c1	6 µg/mL (≈ 20.8 µM)	12.5 µg/mL (≈ 43.4 µM)	6 µg/mL (≈ 20.8 µM)	6 µg/mL (≈ 20.8 µM)	6 µg/mL (≈ 20.8 µM)
COc1ccc(-c2nnc(-c3cc(C)on3)o2)c(F)c1	3 µg/mL (≈ 10.9 µM)	6 µg/mL (≈ 21.8 µM)	6 µg/mL (≈ 21.8 µM)	12.5 µg/mL (≈ 45.4 µM)	12.5 µg/mL (≈ 45.4 µM)
COc1ccc(-c2nnc(-c3cc(F)cc(F)c3)o2)c(F)c1	6 µg/mL (≈ 19.6 µM)	6 µg/mL (≈ 19.6 µM)	6 µg/mL (≈ 19.6 µM)	6 µg/mL (≈ 19.6 µM)	6 µg/mL (≈ 19.6 µM)
COc1ccc(-c2nnc(-c3ccccc3C(F)(F)F)o2)c(F)c1	6 µg/mL (≈ 17.7 µM)	6 µg/mL (≈ 17.7 µM)	6 µg/mL (≈ 17.7 µM)	6 µg/mL (≈ 17.7 µM)	6 µg/mL (≈ 17.7 µM)
COc1ccc(-c2nnc(-c3cnc4ccccc4c3)o2)c(F)c1	6 µg/mL (≈ 18.7 µM)	6 µg/mL (≈ 18.7 µM)	6 µg/mL (≈ 18.7 µM)	6 µg/mL (≈ 18.7 µM)	6 µg/mL (≈ 18.7 µM)
COc1ccc(-c2nnc(-c3ccc(F)c(F)c3F)o2)c(F)c1	6 µg/mL (≈ 18.5 µM)	3 µg/mL (≈ 9.25 µM)	3 µg/mL (≈ 9.25 µM)	6 µg/mL (≈ 18.5 µM)	6 µg/mL (≈ 18.5 µM)
COc1ccc(-c2nnc(-c3cccc(C#N)c3)o2)c(F)c1	6 µg/mL (≈ 20.3 µM)	6 µg/mL (≈ 20.3 µM)	6 µg/mL (≈ 20.3 µM)	6 µg/mL (≈ 20.3 µM)	6 µg/mL (≈ 20.3 µM)
OC(Cn1cncn1)(Cn1cncn1)c1ccc(F)cc1F [FLUCONAZOLE]	6 µg/mL (≈ 19.6 µM)	–	–	–	–
COc1ccc(-c2nnc(-c3ccc(Cl)nc3)o2)c(F)c1	6 µg/mL (≈ 19.6 µM)	6 µg/mL (≈ 19.6 µM)	12.5 µg/mL (≈ 40.9 µM)	12.5 µg/mL (≈ 40.9 µM)	6 µg/mL (≈ 19.6 µM)
